HKDC1 inh – HKDC1 hexokinase inhibitors, primary screen, biochemical, fluorescence, uHTS. Q2TB90. recombinant HKDC1, G6PDH/diaphorase resazurin coupled fluorescence. inhibition, % at 20 µM. 340,000 tested, 0.16% active;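 active means inhibition above about 35% when tested at 20 µM, limit read from the data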;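 further: plate controls were DMSO wells with enzyme for no effect and DMSO wells lacking enzyme for full effect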
Target sequence (Q2TB90 whole entry, looked up): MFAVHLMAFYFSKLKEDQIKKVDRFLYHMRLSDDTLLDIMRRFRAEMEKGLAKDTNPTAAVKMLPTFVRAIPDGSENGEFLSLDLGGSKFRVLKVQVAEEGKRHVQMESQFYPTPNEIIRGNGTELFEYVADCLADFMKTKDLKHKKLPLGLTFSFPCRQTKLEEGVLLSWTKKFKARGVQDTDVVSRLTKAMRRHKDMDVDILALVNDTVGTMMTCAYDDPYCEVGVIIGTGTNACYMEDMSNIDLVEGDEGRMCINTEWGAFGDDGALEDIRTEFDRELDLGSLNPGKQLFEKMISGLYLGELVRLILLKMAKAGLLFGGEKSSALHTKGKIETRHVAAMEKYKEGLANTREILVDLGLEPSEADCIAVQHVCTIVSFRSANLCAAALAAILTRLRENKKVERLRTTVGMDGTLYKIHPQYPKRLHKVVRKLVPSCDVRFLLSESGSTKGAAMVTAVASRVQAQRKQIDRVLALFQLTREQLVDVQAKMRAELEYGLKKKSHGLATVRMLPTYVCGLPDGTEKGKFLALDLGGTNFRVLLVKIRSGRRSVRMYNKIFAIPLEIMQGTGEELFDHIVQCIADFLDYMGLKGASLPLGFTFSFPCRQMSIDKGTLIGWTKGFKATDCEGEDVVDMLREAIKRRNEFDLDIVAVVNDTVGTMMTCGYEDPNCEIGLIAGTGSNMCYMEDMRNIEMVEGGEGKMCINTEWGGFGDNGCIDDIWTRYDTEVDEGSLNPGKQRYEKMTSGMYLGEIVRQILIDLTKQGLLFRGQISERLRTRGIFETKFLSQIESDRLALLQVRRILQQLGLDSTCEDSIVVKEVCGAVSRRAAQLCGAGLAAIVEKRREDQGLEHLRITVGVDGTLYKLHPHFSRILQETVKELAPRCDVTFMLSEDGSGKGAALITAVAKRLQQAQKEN
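Test system: Recombinant HKDC1 (HK5) hexokinase enzyme, produced in-house | Input: HKDC1 at 5 µg/mL | Buffer or medium: Tris pH 8.0 buffer with MgCl2, Tween-20, BSA, BME | Schedule: 90 min reaction incubation at room temperature, dark | Technique: Resazurin-to-resorufin fluorescence via G6PDH and diaphorase coupling, 525/613 nm | Controls: DMSO wells with and without enzyme mix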
Neddylation inh – inhibitors of cullin neddylation, primary screen, biochemical, TR-FRET, uHTS, NAE and Ubc12. inhibition, % at 25 µM. AID 651699, 2012. 360,000 tested, 0.58% active; in the data active means inhibition above about 36%
M18AAP inhibitor – PfM18AAP inhibitors, malaria aminopeptidase, primary screen, biochemical, QFRET, recombinant enzyme | H-Glu-NHMec fluorogenic cleavage | 290,000 tested, 1.2% active | inhibition, % at 7.35 µM;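 active means inhibition above the campaign mean inhibition over all tested compounds plus 3 SD, cut at about 28% in these data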;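 further: 0% = plate median of test compound wells and 100% = 2 mM ZnCl2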
PfGluPho inh – PfG6PD enzyme inhibitors, primary screen, biochemical, fluorescence intensity, uHTS. glucose-6-phosphate dehydrogenase-6-phosphogluconolactonase (Plasmodium falciparum 3D7). AID 504690, 2011. 350,000 tested, 0.78% active. PfGluPho enzyme, NADPH resazurin-diaphorase fluorescence. inhibition, % at 20 µM;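 active means inhibition reaching at least a set limit at 20 µM in the primary screen, cut at about 59% in these data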;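 further: 0% = DMSO wells with substrate and 100% = DMSO wells lacking glucose-6-phosphate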
PfGluPho conf – PfG6PD inhibitors, hit retest, confirmation, biochemical, fluorescence intensity, single concentration. shares compounds with PfGluPho inh. recombinant PfGluPho, NADPH-diaphorase-resazurin fluorescence. inhibition, % at 20 µM. 2,400 tested, 34% active. AID 504753, 2011;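 active means inhibition of at least 50% at 20 µM in any single replicate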;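 further: 0% = DMSO with substrate and 100% = DMSO lacking glucose-6-phosphate substrate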
Diaph ctr 10uM – diaphorase inhibitors and chemical oxidizers, confirmation, counter-screen for P. falciparum G6PD inhibitor project, biochemical, fluorescence intensity, 10 µM NADPH; diaphorase-coupled resazurin reduction, NADPH 10 uM; 820 tested, 39% active; shares compounds with PfGluPho inh; inhibition, % at 20 µM;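 active means average inhibition reaching 50% or more with the compound at 20 µM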;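 further: resorufin red fluorescence formed as diaphorase reduces resazurin using NADPH; 0% = DMSO with enzyme and 100% = DMSO without enzyme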
Diaphorase 30uM – diaphorase inhibitors and chemical oxidizers, confirmation, counter-screen for P. falciparum G6PD inhibitor project, biochemical, fluorescence intensity, 30 µM NADPH. shares compounds with PfGluPho inh. Diaphorase/resazurin coupled assay, resorufin fluorescence. inhibition, % at 20 µM. 820 tested, 29% active. AID 504863, 2011;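 active means inhibition averaging 50% or more, tested at 20 µM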;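 further: 0% = DMSO with enzyme and 100% = DMSO wells lacking diaphorase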
An asterisk follows results filed as active; x = not tested or not shown. A selection: hits, their analogues and other compounds. The true share with any hit is near 2.2%.

SMILES | HKDC1 inh | Neddylation inh | M18AAP inhibitor | PfGluPho inh | PfGluPho conf | others
Cn1c(C(=O)Nc2ccc3c(c2)OCO3)cc2sccc21 | 8 | 1 | 5 | 81* | 22
Cc1cc(O)c(C(C)C)cc1N=Cc1cc([N+](=O)[O-])ccc1O | 21 | -12 | 2 | 82* | 23
O=C(Nc1cccnc1)C1Cc2c(-c3ccccc3Oc3ccccc3)ccnc2O1 (stereo not given) | x | 5 | x | x | x
O=S(=O)(c1ccccc1)N1CCN=C1SCc1ccc(Cl)c(Cl)c1 | -4 | 1 | -9 | 21 | x
CN(Cc1ccco1)S(=O)(=O)c1nnc(NC(=O)c2ccc(F)cc2)s1 | -5 | 9 | -24 | 98* | 83* | Diaph ctr 10uM=72*;Diaphorase 30uM=55*
CC(Sc1ccccc1)C(=O)NNC(=O)c1ccncc1 (stereo not given) | -5 | 8 | x | -13 | x
COC(=O)C1=C(C(=O)OC)SC2(S1)C(C(=O)OC)=C(C(=O)OC)SC1=C2c2cc(C)ccc2NC1(C)C | -19 | -6 | 29* | 72* | 26
FC(F)(F)c1cccc(-c2nc3nc(Cl)c(Cl)nc3[nH]2)c1 | 1 | -52 | -8 | 102* | 76* | Diaph ctr 10uM=77*;Diaphorase 30uM=57*
CC(=O)Nc1cccc(-c2ccnc3c2CC(C)(C(=O)Nc2cccc(C(C)=O)c2)O3)c1 (stereo not given) | x | 13 | x | x | x
O=C(NC1CCCCCC1)C(=S)N1CCOCC1 | -13 | -1 | 16 | 59* | 24
Cn1c2ccccc2c(=O)c2cc(C#CC3(O)CCCCC3)ccc21 | 2 | 38 | 4 | 62* | 35
CCS(=O)(=O)c1ccc2oc(SCC(=O)c3c(N)n(C4CC4)c(=O)[nH]c3=O)nc2c1 | -8 | -26 | x | -1 | x
CCOC(=O)c1cc(-c2ccccc2)nc2nc(N(CC)CC)sc12 | 4 | x | 3 | 3 | x
S=c1[nH]nc(-c2ccccc2Cl)n1CC1CCCO1 (stereo not given) | -2 | -6 | 5 | 11 | x
COc1cccc(CNc2ccc(N3CCCCC3)cc2)c1OC | 10 | 19 | 8 | 52 | x
O=C(Nc1nccs1)c1cccc(NC(=O)C(F)(F)F)c1 | -5 | 9 | -5 | -7 | x
CCOc1ccc(-n2c(N)c(C(=O)NCc3ccco3)sc2=S)cc1 | -2 | -32 | 15 | 85* | 31
O=C(Nc1ccc(Oc2cccnc2)cc1)c1cccc([N+](=O)[O-])c1 | 4 | -27 | -1 | 61* | 29
Cn1c(=O)[nH]c2c(c1=O)CCO2 | -1 | 3 | x | 4 | x
O=C(NCc1ccccc1)C(c1ccc(F)cc1)N1CCN(c2ccccc2F)CC1 (stereo not given) | x | 3 | x | x | x
CCN(CC)C(=S)SSC(=S)N(CC)CC | -19 | -7 | 36* | 66* | 49* | Diaph ctr 10uM=-22;Diaphorase 30uM=-11
CN(CC(=O)Nc1ccc(F)c(F)c1F)C(=O)C1(c2ccccc2)CC1 | x | 1 | x | -15 | x
CCOC(=O)Nc1ccc(C)cc1NC(=O)OCC | -6 | -3 | 3 | 0 | x
O=[N+]([O-])c1ccc(NC(=S)NCCc2ccccc2)cc1 | 0 | -30 | -1 | 18 | x
CC(C)(C)c1cc[n+](C2=C([O-])c3ccccc3C(=O)/C2=N\S(=O)(=O)c2cccs2)cc1 | 17 | -137 | 6 | 44 | x
SMILES | HKDC1 inh | Neddylation inh | M18AAP inhibitor | PfGluPho inh | PfGluPho conf | others
CC(=O)Nc1ccc(C(=O)Nc2nc(-c3cccnc3)cs2)cc1 | -1 | -19 | 22 | 60* | 2
Cc1ccccc1-c1cc(=O)c2c(O)cccc2o1 | 4 | -29 | x | -7 | x
COc1ccccc1Cn1c(/C=C/c2ccccc2)nc2ccccc21 | 3 | x | -5 | 67* | 3
N#CCC(=O)N/N=C\c1ccc(OC/C=C/c2ccccc2)cc1 | -5 | 1 | 13 | -2 | x
COc1ccccc1-n1c(SC)nc2c(sc(=S)n2-c2ccccc2)c1=O | -2 | -4 | 3 | -5 | x
O=C(CSc1ccc([N+](=O)[O-])cn1)Nc1ccc2c(c1)OCO2 | -1 | -29 | 5 | 22 | x
Clc1ccc(Cn2c(/C=C/c3ccco3)nc3ccccc32)cc1 | 0 | x | 5 | 51 | x
COc1c(C)cccc1C(=O)Nc1ccc(N2CCOCC2)c(Cl)c1 | -7 | 13 | 4 | 68* | 39
CCN(CC)c1ccc(N)cc1S(=O)(=O)Nc1ccc(OC)cc1 | -4 | -3 | -21 | 13 | x
Cc1ccc2[nH]c(O)c(N=NC(=O)C(C)n3cnc4ccccc4c3=O)c2c1 (stereo not given) | 10 | -29 | -7 | 68* | 50* | Diaph ctr 10uM=68*;Diaphorase 30uM=55*
CC1OC23CCCCC2C(C#N)(C(=N)O3)C1(C#N)C#N (stereo not given) | 2 | 24 | 6 | 2 | x
COc1cc(/C=C/c2ccc3cccc(O)c3n2)cc(OC)c1OC | 2 | 11 | -7 | -1 | x
CCN(CC)CCCNc1ccc2ncn3c4ccc(O)cc4c(=O)c1c23 | 29 | -92 | x | 80* | -13
O=C1NC(=S)NC(=O)C1=Cc1ccccc1C(=O)O | 8 | 0 | x | -9 | x
COc1cc(/C=N/NC(=O)c2nc(-c3ccccc3)n(-c3ccccc3)n2)ccc1O | -3 | 13 | 2 | 43 | x
O=C1C(=Cc2cccc(O)c2O)SC(=S)N1CCCN1CCOCC1 | x | -7 | x | 70* | 50* | Diaph ctr 10uM=-12;Diaphorase 30uM=-6
O=C(COc1cccc2ccccc12)Nc1cc(Cl)ccc1C(=O)O | 19 | 11 | 1 | 105* | 69* | Diaph ctr 10uM=60*;Diaphorase 30uM=59*
COCCNC(=S)Nc1ccc(N2CCOCC2)c(S(=O)(=O)Nc2ccc(Cl)cc2)c1 | x | -7 | x | 92* | 70* | Diaph ctr 10uM=-37;Diaphorase 30uM=-6
COc1nnc(-c2ccc(N3CCCCC3)c(NC(=O)COc3ccccc3)c2)c2ccccc12 | 0 | 8 | x | 0 | x
O=C1C=C(NCCc2cc(Br)c(O)c(Br)c2)C(=O)c2ncccc21 | 30 | -44 | x | 115* | 101* | Diaph ctr 10uM=46;Diaphorase 30uM=35
Cc1ccc(C)c(-n2sc3ccc(F)cc3c2=O)c1 | 4 | -29 | x | 115* | 107* | Diaph ctr 10uM=-25;Diaphorase 30uM=-27
Cc1nc(NC(=O)c2ccc(Cl)cc2)sc1Cc1ccc2c(c1)OCO2 | -13 | -11 | 28 | 60* | 29
CCOc1ccc(NS(=O)(=O)c2ccc3c(c2)N(C(C)=O)CCS3)cc1 | 0 | -2 | 2 | -12 | x
